Laboratory results: ChEMBL document CHEMBL1146196, “Bactericidal activity and resistance development profiling of dalbavancin” (2007)
≈ marks a conversion by molar mass, not a printed value. Calls of active or inactive are those of the source. No cut-off for these calls is given here.

Tests used:
Staphylococcus aureus [1] = assay: Antimicrobial activity against methicillin-susceptible Staphylococcus aureus FB892379 by broth microdilution method; type: functional
Procedure, shortened: (§1)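 Clinical staphylococcal isolates from US hospitals with known resistance phenotypes.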

Staphylococcus aureus [2] = assay: Antimicrobial activity against methicillin-susceptible Staphylococcus aureus FB1050986 by broth microdilution method; type: functional; procedure, shortened: as §1
Staphylococcus aureus [3] = assay: Antimicrobial activity against methicillin-resistant Staphylococcus aureus FB1051634 by broth microdilution method; type: functional; procedure, shortened: as §1
Staphylococcus aureus [4] = assay: Antimicrobial activity against methicillin-resistant Staphylococcus aureus FB1065524 by broth microdilution method; type: functional; procedure, shortened: as §1
Staphylococcus aureus [5] = assay: Antimicrobial activity against vancomycin-intermediate Staphylococcus aureus FB988644; type: functional
[6] = tested on: Staphylococcus epidermidis; assay: Antimicrobial activity against methicillin-resistant Staphylococcus epidermidis FB758988 by broth microdilution method; type: functional; procedure, shortened: as §1
[7] = tested on: Staphylococcus epidermidis; assay: Antimicrobial activity against methicillin-resistant Staphylococcus epidermidis FB750345 by broth microdilution method; type: functional; procedure, shortened: as §1
[8] = tested on: Staphylococcus epidermidis; assay: Antimicrobial activity against methicillin-resistant Staphylococcus epidermidis FB896283 by broth microdilution method; type: functional; procedure, shortened: as §1
[9] = tested on: Staphylococcus haemolyticus; assay: Antimicrobial activity against Staphylococcus haemolyticus FB953975 by broth microdilution method; type: functional
[10] = tested on: Staphylococcus haemolyticus; assay: Antimicrobial activity against Staphylococcus haemolyticus FB954177 by broth microdilution method; type: functional
Streptococcus pyogenes [11] = assay: Antimicrobial activity against erythromycin-resistant Streptococcus pyogenes FB764371 by broth microdilution method; type: functional
Procedure, shortened: (§2)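 Clinical US hospital isolates. The medium was supplemented with 2 to 5% lysed horse blood.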

Streptococcus pyogenes [12] = assay: Antimicrobial activity against erythromycin-susceptible Streptococcus pyogenes FB1041775 by broth microdilution method; type: functional
Streptococcus pyogenes [13] = assay: Antimicrobial activity against erythromycin-susceptible Streptococcus pyogenes FB1041626 by broth microdilution method; type: functional; procedure, shortened: as §2
Enterococcus faecalis [14] = assay: Antimicrobial activity against vancomycin-susceptible Enterococcus faecalis FB766323; type: functional
Enterococcus faecalis [15] = assay: Antimicrobial activity against vancomycin-susceptible Enterococcus faecalis FB766782; type: functional
Staphylococcus aureus [16] = assay: Bacterial killing activity of methicillin-susceptible Staphylococcus aureus at 0.25 ug/ml; type: functional, organism-based
Procedure, shortened: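 Time-kill per CLSI; inoculum approximately 10^7 CFU/ml; dalbavancin at 0.25, 1, 4 and 16 µg/ml; viable counts after 24 h exposure, expressed as log10 reduction.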

Staphylococcus aureus [17] = assay: Bacterial killing activity of methicillin-resistant Staphylococcus aureus at 0.25 ug/ml; type: functional, organism-based
Procedure, shortened: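 Time-kill per CLSI with a starting inoculum of approximately 10^7 CFU/ml. Dalbavancin was tested at 0.25, 1, 4 and 16 µg/ml, chosen to reflect free plasma levels plus a lower level. Viable counts were taken over 24 h and reported as log10 decrease.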

Streptococcus pyogenes [18] = assay: Bacterial killing activity of Streptococcus pyogenes at 0.25 ug/ml; type: functional
Procedure, shortened: (§3)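 CLSI time-kill in medium with 2 to 5% lysed horse blood; starting inoculum approximately 10^7 CFU/ml; dalbavancin at 0.25, 1, 4 and 16 µg/ml; viable counts followed to 24 h, killing expressed as log10 decrease.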

Streptococcus pyogenes [19] = assay: Bacterial killing activity of Streptococcus pyogenes at >=1 ug/ml; type: functional; procedure, shortened: as §3
Enterococcus faecium [20] = assay: Antimicrobial activity against vancomycin-susceptible Enterococcus faecium FB769334
Enterococcus faecium [21] = assay: Antimicrobial activity against vancomycin-susceptible Enterococcus faecium FB767191
Streptococcus pyogenes [22] = assay: Bactericidal activity against Streptococcus pyogenes; type: functional
Staphylococcus aureus [23] = assay: Bacterial killing activity of methicillin-susceptible Staphylococcus aureus at 8 to 32 ug/ml; type: functional
Staphylococcus aureus [24] = assay: Bacterial killing activity of methicillin-resistant Staphylococcus aureus at 8 to 32 ug/ml; type: functional
Staphylococcus aureus [25] = assay: Bacterial killing activity of vancomycin-intermediate Staphylococcus aureus at 8 to 32 ug/ml; type: functional

Compound | MBC (Staphylococcus aureus [1]) [µg/mL] | MBC (Staphylococcus aureus [2]) [µg/mL] | MBC (Staphylococcus aureus [3]) [µg/mL] | MBC (Staphylococcus aureus [4]) [µg/mL] | MBC (Staphylococcus aureus [5]) [µg/mL] | MBC [6] [µg/mL] | MBC [7] [µg/mL] | MBC [8] [µg/mL] | MBC [9] [µg/mL] | MIC [9] [µg/mL] | MBC [10] [µg/mL] | MIC [10] [µg/mL] | MBC (Streptococcus pyogenes [11]) [µg/mL] | MBC (Streptococcus pyogenes [12]) [µg/mL] | MBC (Streptococcus pyogenes [13]) [µg/mL] | MBC (Enterococcus faecalis [14]) [µg/mL] | MBC (Enterococcus faecalis [15]) [µg/mL] | MBC (Enterococcus faecium [20]) [µg/mL] | MBC (Enterococcus faecium [21]) [µg/mL] | also measured
CN[C@H]1C(=O)N[C@@H]2Cc3ccc(cc3)Oc3cc4cc(c3O[C@@H]3O[C@H](C(=O)O)[C@@H](O)[C@H](O)[C@H]3NC(=O)CCCCCCCCC(C)C)Oc3ccc(cc3Cl)[C@@H](O)[C@@H]3NC(=O)[C@H](NC(=O)[C@@H]4NC(=O)[C@@H](NC2=O)c2cc(cc(O)c2Cl)Oc2cc1ccc2O)c1ccc(O)c(c1)-c1c(O[C@H]2O[C@H](CO)[C@@H](O)[C@H](O)[C@@H]2O)cc(O)cc1[C@@H](C(=O)NCCCN(C)C)NC3=O [DALBAVANCIN] | 0.06 (≈ 0.033 µM) | 1 (≈ 0.55 µM) | 0.06 (≈ 0.033 µM) | 0.5 (≈ 0.275 µM) | 2 (≈ 1.1 µM) | 0.06 (≈ 0.033 µM) | 0.06 (≈ 0.033 µM) | 0.03 (≈ 0.0165 µM) | 0.25 (≈ 0.138 µM) | 0.12 (≈ 0.0661 µM) | 0.12 (≈ 0.0661 µM) | 0.03 (≈ 0.0165 µM) | 0.008 (≈ 0.0044 µM) | 0.25 (≈ 0.138 µM) | 0.008 (≈ 0.0044 µM) | 8 (≈ 4.4 µM) | 4 (≈ 2.2 µM) | 2 (≈ 1.1 µM) | 2 (≈ 1.1 µM) | MIC (Staphylococcus aureus [1]): 0.06 µg/mL (≈ 0.033 µM); MIC (Staphylococcus aureus [2]): 0.06 µg/mL (≈ 0.033 µM); MIC (Staphylococcus aureus [3]): 0.06 µg/mL (≈ 0.033 µM); MIC (Staphylococcus aureus [4]): 0.06 µg/mL (≈ 0.033 µM); MIC (Staphylococcus aureus [5]): 1 µg/mL (≈ 0.55 µM); MIC [6]: 0.06 µg/mL (≈ 0.033 µM); MIC [7]: 0.06 µg/mL (≈ 0.033 µM); MIC [8]: 0.03 µg/mL (≈ 0.0165 µM); MIC (Streptococcus pyogenes [11]): 0.008 µg/mL (≈ 0.0044 µM); MIC (Streptococcus pyogenes [12]): 0.008 µg/mL (≈ 0.0044 µM); MIC (Streptococcus pyogenes [13]): 0.008 µg/mL (≈ 0.0044 µM); MIC (Enterococcus faecalis [14]): 0.03 µg/mL (≈ 0.0165 µM); MIC (Enterococcus faecalis [15]): 0.06 µg/mL (≈ 0.033 µM); Activity (Staphylococcus aureus [16]): Active; Activity (Staphylococcus aureus [17]): Active; Log10 cfu (Streptococcus pyogenes [18]): >3; Log10 cfu (Streptococcus pyogenes [19]): 5; MIC (Enterococcus faecium [20]): 0.015 µg/mL (≈ 0.00826 µM); MIC (Enterococcus faecium [21]): 0.03 µg/mL (≈ 0.0165 µM)
CN[C@H](CC(C)C)C(=O)N[C@H]1C(=O)N[C@@H](CC(N)=O)C(=O)N[C@H]2C(=O)N[C@H]3C(=O)N[C@H](C(=O)N[C@H](C(=O)O)c4cc(O)cc(O)c4-c4cc3ccc4O)[C@H](O)c3ccc(c(Cl)c3)Oc3cc2cc(c3O[C@@H]2O[C@H](CO)[C@@H](O)[C@H](O)[C@H]2O[C@H]2C[C@](C)(N)[C@H](O)[C@H](C)O2)Oc2ccc(cc2Cl)[C@H]1O [VANCOMYCIN] | 1 (≈ 0.69 µM) | 2 (≈ 1.38 µM) | 1 (≈ 0.69 µM) | 1 (≈ 0.69 µM) | 8 (≈ 5.52 µM) | 2 (≈ 1.38 µM) | 2 (≈ 1.38 µM) | 2 (≈ 1.38 µM) | 4 (≈ 2.76 µM) | 4 (≈ 2.76 µM) | > 32 | 1 (≈ 0.69 µM) | 0.5 (≈ 0.345 µM) | > 2 | 0.5 (≈ 0.345 µM) | > 32 | > 32 | 16 (≈ 11 µM) | > 32 | Log10 cfu (Streptococcus pyogenes [22]): <2; Log10 cfu (Staphylococcus aureus [23]): >=3; Log10 cfu (Staphylococcus aureus [24]): >=3; Log10 cfu (Staphylococcus aureus [25]): >=3
